ChEMBL document CHEMBL1828503, “Design, synthesis and docking studies of quinoline-oxazolidinone hybrid molecules and their antitubercular properties” (2011)
≈ marks a conversion by molar mass, not a printed value.

Tests used:
Format in all cases: functional
[1] = system: Mycolicibacterium smegmatis; experiment: Antimicrobial activity against Mycobacterium smegmatis ATCC 19420 after 7 days by resazurin assay; conditions: ATCC 19420, 168 h
Summary of the method: (§1)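 Resazurin microplate assay. Culture added to fresh medium in 96-well plates. Compound stocks 2 mg/mL in DMF. DMF-only controls, with rifampicin and isoniazid as references. Incubated 7 days at 37 °C, then 0.01% resazurin in water added. Blue-to-pink change read after 1 h at 37 °C. MIC taken as the lowest concentration preventing the colour change.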

[2] = system: Mycobacterium tuberculosis; experiment: Antimicrobial activity against Mycobacterium tuberculosis H37Rv ATCC 27294 assessed as growth inhibition after 7 days by resazurin assay
[3] = system: Mycolicibacterium fortuitum; experiment: Antimicrobial activity against Mycobacterium fortuitum ATCC 19542 after 7 days by resazurin assay; conditions: ATCC 19542, 168 h; summary of the method: as §1
Staphylococcus aureus = experiment: Antimicrobial activity against Staphylococcus aureus ATCC 25923 after 18 to 48 hrs by serial dilution method
Streptococcus pyogenes = experiment: Antimicrobial activity against Streptococcus pyogenes clinical isolate after 18 to 48 hrs by serial dilution method
Klebsiella pneumoniae = experiment: Antimicrobial activity against Klebsiella pneumoniae clinical isolate after 18 to 48 hrs by serial dilution method
[4] = system: Mycobacterium tuberculosis; experiment: Antimicrobial activity against Mycobacterium tuberculosis H37Rv ATCC 27294 after 7 days by resazurin assay; conditions: H37Rv ATCC 27294, 168 h
Summary of the method: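 M. tuberculosis H37Rv ATCC 27294 culture diluted into fresh medium in 96-well microtitre plates. Compounds were taken from 2 mg/mL stocks in DMF, with DMF-only control tubes and rifampicin and isoniazid as references. Plates were incubated 37 °C for 7 days, then 0.01% aqueous resazurin was added and read after 1 h at 37 °C. MIC is the lowest concentration preventing the blue-to-pink change.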

Escherichia coli = experiment: Antimicrobial activity against Escherichia coli ATCC 25922 after 18 to 48 hrs by serial dilution method
Pseudomonas aeruginosa = experiment: Antimicrobial activity against Pseudomonas aeruginosa ATCC 27853 after 18 to 48 hrs by serial dilution method

| Structure (SMILES) | MIC [1] [µg/mL] | growth inhibition (GI) [2] [%] | MIC [3] [µg/mL] | MIC (Staphylococcus aureus) [µg/mL] | MIC (Streptococcus pyogenes) [µg/mL] | MIC (Klebsiella pneumoniae) [µg/mL] | MIC [4] [µg/mL] | MIC (Escherichia coli) [µg/mL] | MIC (Pseudomonas aeruginosa) [µg/mL] |
| --- | --- | --- | --- | --- | --- | --- | --- | --- | --- |
| COc1ccc2nc(C)cc(N3CC(CNC(C)=O)OC3=O)c2c1 (stereo unspecified) | 2.5 (≈ 7.59 µM) | 95 | 10 (≈ 30.4 µM) | 0.8 (≈ 2.43 µM) | 0.2 (≈ 0.607 µM) | 0.1 (≈ 0.304 µM) | 0.625 (≈ 1.9 µM) | 0.2 (≈ 0.607 µM) | 0.4 (≈ 1.21 µM) |
| COc1ccc2nc(C)cc(N3CC(CNC(=O)C4CC4)OC3=O)c2c1 (stereo unspecified) | 10 (≈ 28.1 µM) | 90 | 10 (≈ 28.1 µM) | 0.8 (≈ 2.25 µM) | 0.4 (≈ 1.13 µM) | 1.6 (≈ 4.5 µM) | 1 (≈ 2.81 µM) | 0.8 (≈ 2.25 µM) | 0.4 (≈ 1.13 µM) |
| COc1ccc2nc(C)cc(N3CC(CNC(=O)C4CCC4)OC3=O)c2c1 (stereo unspecified) | 100 (≈ 271 µM) | 85 | 100 (≈ 271 µM) | 1.6 (≈ 4.33 µM) | 1.6 (≈ 4.33 µM) | 6.25 (≈ 16.9 µM) | 2.5 (≈ 6.77 µM) | 1.6 (≈ 4.33 µM) | 3.12 (≈ 8.46 µM) |
| COc1ccc2nc(C)cc(N3CC(CNC(=O)c4ccc(F)cc4)OC3=O)c2c1 (stereo unspecified) | 10 (≈ 24.4 µM) | 90 | 10 (≈ 24.4 µM) | 0.8 (≈ 1.95 µM) | 0.4 (≈ 0.977 µM) | 0.1 (≈ 0.244 µM) | 1 (≈ 2.44 µM) | 0.2 (≈ 0.488 µM) | 0.4 (≈ 0.977 µM) |
| COc1ccc2nc(C)cc(N3CC(CNC(=O)c4ccccc4F)OC3=O)c2c1 (stereo unspecified) | 5 (≈ 12.2 µM) | 90 | 10 (≈ 24.4 µM) | 1.6 (≈ 3.91 µM) | 3.12 (≈ 7.63 µM) | 6.25 (≈ 15.3 µM) | 1 (≈ 2.44 µM) | 6.25 (≈ 15.3 µM) | 3.12 (≈ 7.63 µM) |
| COc1ccc2nc(C)cc(N3CC(CNC(=O)c4ccccc4)OC3=O)c2c1 (stereo unspecified) | 100 (≈ 255 µM) | 0 | 100 (≈ 255 µM) | 3.12 (≈ 7.98 µM) | 3.12 (≈ 7.98 µM) | 6.25 (≈ 16 µM) | 100 (≈ 255 µM) | > 12.5 | > 12.5 |
| CCc1ccc(C(=O)NCC2CN(c3cc(C)nc4ccc(OC)cc34)C(=O)O2)cc1 (stereo unspecified) | 100 (≈ 238 µM) | 0 | 100 (≈ 238 µM) | 1.6 (≈ 3.81 µM) | 6.25 (≈ 14.9 µM) | 1.6 (≈ 3.81 µM) | 100 (≈ 238 µM) | 3.12 (≈ 7.45 µM) | > 12.5 |
| COc1ccc2nc(C)cc(N3CC(CNC(=O)c4ccc(C)cc4)OC3=O)c2c1 (stereo unspecified) | 100 (≈ 247 µM) | 0 | 100 (≈ 247 µM) | 3.12 (≈ 7.71 µM) | 1.6 (≈ 3.95 µM) | 3.12 (≈ 7.71 µM) | 100 (≈ 247 µM) | 3.12 (≈ 7.71 µM) | 3.12 (≈ 7.71 µM) |
| COc1ccc(C(=O)NCC2CN(c3cc(C)nc4ccc(OC)cc34)C(=O)O2)cc1 (stereo unspecified) | 5 (≈ 11.9 µM) | 85 | 10 (≈ 23.7 µM) | 0.8 (≈ 1.9 µM) | 0.4 (≈ 0.949 µM) | 0.1 (≈ 0.237 µM) | 5 (≈ 11.9 µM) | 0.2 (≈ 0.475 µM) | 0.2 (≈ 0.475 µM) |
| COc1ccc2nc(C)cc(N3CC(CNC(=O)c4ccc(C(F)(F)F)cc4)OC3=O)c2c1 (stereo unspecified) | 10 (≈ 21.8 µM) | 90 | 2.5 (≈ 5.44 µM) | 0.8 (≈ 1.74 µM) | 0.4 (≈ 0.871 µM) | 0.8 (≈ 1.74 µM) | 0.625 (≈ 1.36 µM) | 0.4 (≈ 0.871 µM) | 0.4 (≈ 0.871 µM) |
| COc1ccc(C(=O)NCC2CN(c3cc(C)nc4ccc(OC)cc34)C(=O)O2)c(C)c1 (stereo unspecified) | 100 (≈ 230 µM) | 85 | 100 (≈ 230 µM) | 0.8 (≈ 1.84 µM) | 1.6 (≈ 3.67 µM) | 0.8 (≈ 1.84 µM) | 1 (≈ 2.3 µM) | 1.6 (≈ 3.67 µM) | 3.12 (≈ 7.18 µM) |
| COc1ccc2nc(C)cc(N3CC(CNC(=O)c4ccc(Cl)cc4)OC3=O)c2c1 (stereo unspecified) | 100 (≈ 235 µM) | 85 | 100 (≈ 235 µM) | 1.6 (≈ 3.76 µM) | 3.12 (≈ 7.34 µM) | 6.25 (≈ 14.7 µM) | 100 (≈ 235 µM) | 3.12 (≈ 7.34 µM) | 6.25 (≈ 14.7 µM) |
| COc1ccc2nc(C)cc(NC(=O)CN3CC(CN(C)C)OC3=O)c2c1 (stereo unspecified) | 2.5 (≈ 6.71 µM) | 95 | 10 (≈ 26.9 µM) | 0.8 (≈ 2.15 µM) | 0.8 (≈ 2.15 µM) | 0.4 (≈ 1.07 µM) | 0.625 (≈ 1.68 µM) | 0.2 (≈ 0.537 µM) | 0.2 (≈ 0.537 µM) |
| CCN(CC)CC1CN(CC(=O)Nc2cc(C)nc3ccc(OC)cc23)C(=O)O1 (stereo unspecified) | 10 (≈ 25 µM) | 90 | 10 (≈ 25 µM) | 1.6 (≈ 4 µM) | 3.12 (≈ 7.8 µM) | 0.1 (≈ 0.25 µM) | 1 (≈ 2.5 µM) | 0.4 (≈ 0.999 µM) | 0.4 (≈ 0.999 µM) |
